According to ChEMBL document CHEMBL1141586, “Design and optimization of imidazole derivatives as potent CXCR3 antagonists” (Bioorg Med Chem Lett, 2008):
Values after ≈ are worked out from the molar mass of the structure shown.

Assays:
[1] = molecular target: T1, C-X-C chemokine receptor type 3 (Homo sapiens) (UniProt P49682); experiment: Antagonist activity at human CXCR3 receptor assessed as ITAC-induced cellular migration in PBMC in presence of plasma; type: functional
T1 sequence (whole entry): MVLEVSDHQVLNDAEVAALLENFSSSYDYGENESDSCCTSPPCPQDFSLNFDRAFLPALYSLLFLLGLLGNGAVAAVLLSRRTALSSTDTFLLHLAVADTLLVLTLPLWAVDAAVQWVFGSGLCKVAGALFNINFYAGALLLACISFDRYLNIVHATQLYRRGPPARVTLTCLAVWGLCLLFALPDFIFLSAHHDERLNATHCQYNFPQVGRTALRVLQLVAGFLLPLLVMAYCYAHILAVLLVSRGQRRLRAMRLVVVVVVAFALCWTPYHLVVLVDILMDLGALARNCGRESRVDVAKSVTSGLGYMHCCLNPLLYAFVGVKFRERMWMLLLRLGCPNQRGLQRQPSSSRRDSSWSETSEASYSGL

[2] = AUC in rat at 2 mg/kg, po; type: ADME, organism-based; design: dose 2 mg/kg, route oral; settings: plasma
Rattus norvegicus [3] = experiment: AUC in rat at 0.5 mg/kg, iv; type: ADME, organism-based, Plasma; design: dose 0.5 mg/kg, route intravenous; settings: in vivo
Method in brief: (§1)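 Rats given a single intravenous dose of 0.5 mg/kg; clearance, AUC and mean residence time derived from plasma exposure; n = 2 animals.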

[4] = Oral bioavailability in rat at 2 mg/kg; type: ADME, organism-based; settings: in vivo
[5] = Mean residence time in rat at 0.5 mg/kg, iv; type: ADME, organism-based; design: dose 0.5 mg/kg, route intravenous; settings: in vivo; method in brief: as §1
[6] = Membrane permeability by PAMPA assay; type: ADME; settings: read-out: permeability
Method in brief: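 PAMPA: passive permeation across an artificial phospholipid bilayer membrane; result expressed in 10^-6 cm/s.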

[7] = molecular target: T2, C-X-C chemokine receptor type 3 (Homo sapiens, UniProt P49682); experiment: Displacement of [125I]IP10 from human recombinant CXCR3 receptor expressed in IL2-activated human PBMC in presence of plasma
T2 sequence (P49682 whole entry): T1 sequence (whole entry)
Method in brief: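 PBMC were activated for 14 days with anti-CD3 mAb and recombinant human IL-2, then co-incubated with antagonist and recombinant human 125I-IP10 for 2 h at room temperature in EDTA-anticoagulated human plasma (from frozen stocks). Cells were filter-harvested and bound radioactivity counted by scintillation. IC50 is the mean of three experiments.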

[8] = Mean residence time in rat at 2 mg/kg, po; type: ADME, organism-based; design: dose 2 mg/kg, route oral; settings: in vivo
[9] = Solubility at pH 7.4; type: physicochemical; settings: buffer
Method in brief: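 10 mM DMSO stock added to pH 7.4 assay buffer, final DMSO about 1%. Compound concentration in the supernatant is measured.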

Rattus norvegicus [10] = experiment: Clearance in rat at 0.5 mg/kg, iv; type: ADME, organism-based; design: dose 0.5 mg/kg, route intravenous; settings: in vivo; method in brief: as §1
[11] = molecular target: T2, C-X-C chemokine receptor type 3; experiment: Displacement of [125I]IP10 from human recombinant CXCR3 receptor expressed in IL2-activated human PBMC
Liver microsomes = experiment: Metabolic stability in human liver microsomes assessed as decrease in glutathione conjugate formation; type: ADME, Microsome; design: scale not given: the % may be the effect or the level left

Compound | Activity [1] [nM] | IC50 [7] [nM] | IC50 [11] [nM] | further results
CCS(=O)(=O)CCN(C(=O)Cc1ccc(F)c(C(F)(F)F)c1)[C@H](C)c1nc(-c2ccccc2)cn1-c1ccc(C#N)cc1 | 10 | 14 | 0.7 | AUC [2]: 11 ng·h/mL; AUC (Rattus norvegicus [3]): 92 ng·h/mL; bioavailability [4]: 3%; MRT [5]: 0.3 h; Papp [6]: 0.9 ×10⁻⁶ cm/s; MRT [8]: 0.9 h; solubility [9]: 0.5 µg/mL (≈ 0.816 µM); CL (Rattus norvegicus [10]): 91.7 mL/min/kg
CCS(=O)(=O)CCN(C(=O)Cc1ccc(F)c(C(F)(F)F)c1)[C@H](C)c1nc(-c2ccccn2)cn1-c1ccc(C#N)cc1 | 33 | 43 | 4 | 
C=Cc1c(C2CC2)nc([C@@H](C)N(CCS(=O)(=O)CC)C(=O)Cc2ccc(F)c(C(F)(F)F)c2)n1-c1ccc(C#N)cc1 | 45 | 22 | 3.8 | Activity (Liver microsomes): 8%
CCOc1ccc(-n2cc(-c3ccccc3)nc2[C@@H](C)N(Cc2ccccn2)C(=O)Cc2ccc(F)c(C(F)(F)F)c2)cc1 |  | 1180 | 80 | 
CCOc1ccc(-n2cc(-c3ccccc3)nc2[C@@H](C)N(C[C@@H]2CCCN2)C(=O)Cc2ccc(F)c(C(F)(F)F)c2)cc1 |  | 20 | 11 | 
CCOc1ccc(-n2cc(-c3ccccc3)nc2[C@@H](C)N(CCCS(=O)(=O)CC)C(=O)Cc2ccc(F)c(C(F)(F)F)c2)cc1 |  | 18 | 2.4 | 
CCOc1ccc(-n2cc(-c3ccccc3)nc2[C@@H](C)N(C[C@@H]2CCCN2C)C(=O)Cc2ccc(F)c(C(F)(F)F)c2)cc1 |  | 31 | 6.4 | 
CCOc1ccc(-n2cc(-c3ccccc3)nc2[C@@H](C)N(C[C@H]2CCCN2C)C(=O)Cc2ccc(F)c(C(F)(F)F)c2)cc1 |  | 81 | 14 | 
CCS(=O)(=O)CCN(C(=O)Cc1ccc(F)c(C(F)(F)F)c1)[C@H](C)c1nc(C2CC2)c(C(F)F)n1-c1ccc(C#N)cc1 | 20 | 18 | 12 | AUC [2]: 456 ng·h/mL; AUC (Rattus norvegicus [3]): 237 ng·h/mL; bioavailability [4]: 48%; MRT [5]: 0.9 h; MRT [8]: 2.4 h; Activity (Liver microsomes): 0%; CL (Rattus norvegicus [10]): 36.7 mL/min/kg
CCOc1ccc(-n2cc(-c3ccccc3)nc2[C@@H](C)N(CCS(=O)(=O)CC)C(=O)Cn2cnc(-c3ccccc3)c2)cc1 |  | 24 | 4.8 | 
CCOc1ccc(-n2cc(-c3ccccc3)nc2[C@@H](C)N(C[C@H]2CCCN2)C(=O)Cc2ccc(F)c(C(F)(F)F)c2)cc1 |  | 36 | 46 | 
CCS(=O)(=O)CCN(C(=O)Cc1ccc(F)c(C(F)(F)F)c1)[C@H](C)c1nc(C2CC2)c(CO)n1-c1ccc(C#N)cc1 | 113 | 33 | 10 | Activity (Liver microsomes): 1%
CCS(=O)(=O)CCN(C(=O)Cc1ccc(F)c(C(F)(F)F)c1)[C@H](C)c1nc(C2CC2)c(CF)n1-c1ccc(C#N)cc1 | 119 | 28 | 8 | 
CCS(=O)(=O)CCN(C(=O)Cc1ccc(F)c(C(F)(F)F)c1)[C@H](C)c1nc(C2CC2)c(C#N)n1-c1ccc(C#N)cc1 |  | 276 | 72 | Activity (Liver microsomes): 0%
CCS(=O)(=O)CCN(C(=O)Cc1ccc(F)c(C(F)(F)F)c1)[C@H](C)c1nc(C(C)(C)C)cn1-c1ccc(C#N)cc1 | 100 | 21 | 2.5 | 
CCOc1ccc(-n2cc(-c3ccccc3)nc2[C@@H](C)N(CCS(=O)(=O)CC)C(=O)Cn2nnc(-c3ccccc3)n2)cc1 |  | 69 | 9.4 | 
CCS(=O)(=O)CCN(C(=O)Cc1ccc(F)c(C(F)(F)F)c1)[C@H](C)c1nc(C2CC2)c(-c2ccccc2)n1-c1ccc(C#N)cc1 |  | 10000 | 752 | 

Compound | Activity [1] [nM] | IC50 [7] [nM] | IC50 [11] [nM] | further results
CCOc1ccc(-n2cc(-c3ccccc3)nc2[C@@H](C)N(Cc2cccnc2)C(=O)Cc2ccc(F)c(C(F)(F)F)c2)cc1 |  | 91 | 11 | 
CCOc1ccc(-n2cc(-c3ccccc3)nc2[C@@H](C)N(CCS(=O)(=O)CC)C(=O)Cn2cc(-c3ccccc3)nn2)cc1 |  | 49 | 5.6 | 
CCc1c(C2CC2)nc([C@@H](C)N(CCS(=O)(=O)CC)C(=O)Cc2ccc(F)c(C(F)(F)F)c2)n1-c1ccc(C#N)cc1 | 29 | 16 | 3.2 | Activity (Liver microsomes): 14%
CCS(=O)(=O)CCN(C(=O)Cc1ccc(F)c(C(F)(F)F)c1)[C@H](C)c1nc(C2CC2)cn1-c1ccc(C#N)cc1 | 53 | 37 | 6.6 | AUC [2]: 95 ng·h/mL; AUC (Rattus norvegicus [3]): 149 ng·h/mL; bioavailability [4]: 16%; MRT [5]: 1 h; Papp [6]: 5.1 ×10⁻⁶ cm/s; MRT [8]: 2.4 h; solubility [9]: 32 µg/mL (≈ 55.5 µM); Activity (Liver microsomes): 44%; CL (Rattus norvegicus [10]): 55 mL/min/kg
CCS(=O)(=O)CCN(C(=O)Cc1ccc(F)c(C(F)(F)F)c1)[C@H](C)c1nc(C2CC2)c(C(F)(F)F)n1-c1ccc(C#N)cc1 | 268 | 45 | 19 | Activity (Liver microsomes): 0%
CCOc1ccc(-n2cc(-c3ccccc3)nc2[C@@H](C)N(CCS(=O)(=O)CC)C(=O)Cn2nnc(-c3ccc(C(F)(F)F)cc3)n2)cc1 |  | 19 | 2.1 | 
CCOc1ccc(-n2cc(-c3ccccc3)nc2[C@@H](C)N(CCS(=O)(=O)CC)C(=O)Cc2ccc(OC(F)(F)F)cc2)cc1 |  | 45 | 7.1 | 
CCOc1ccc(-n2ccnc2[C@@H](C)N(Cc2cccnc2)C(=O)Cc2ccc(F)c(C(F)(F)F)c2)cc1 |  |  | 1800 | 
CCOCCN(C(=O)Cc1ccc(F)c(C(F)(F)F)c1)[C@H](C)c1nc(-c2ccccc2)cn1-c1ccc(OCC)cc1 |  | 202 | 11 | 
CCOc1ccc(-n2cc(-c3ccccc3)nc2[C@@H](C)N(CCS(=O)(=O)CC)C(=O)Cn2ccc(C(F)(F)F)n2)cc1 |  | 1120 | 40 | 
CCOc1ccc(-n2cc(-c3ccccc3)nc2[C@@H](C)N(CCS(=O)(=O)CC)C(=O)Cn2nnc(C3CC3)n2)cc1 |  | 1660 | 44 | 
CCS(=O)(=O)CCN(C(=O)Cc1ccc(F)c(C(F)(F)F)c1)[C@H](C)c1nc(-c2cccnc2)cn1-c1ccc(C#N)cc1 | 91 | 29 | 2.3 | 
CCOc1ccc(-n2cc(-c3ccccc3)nc2[C@@H](C)N(CCS(=O)(=O)CC)C(=O)Cc2ccc(F)c(C(F)(F)F)c2)cc1 |  | 4.5 | 0.4 | 
CCS(=O)(=O)CCN(C(=O)Cc1ccc(F)c(C(F)(F)F)c1)[C@H](C)c1nc(C(C)C)cn1-c1ccc(C#N)cc1 | 54 | 19 | 2.6 | 
CCS(=O)(=O)CCN(C(=O)Cc1ccc(F)c(C(F)(F)F)c1)[C@H](C)c1nc(C2CC2)c(Cl)n1-c1ccc(C#N)cc1 | 80 | 24 | 7.8 | AUC [2]: 225 ng·h/mL; AUC (Rattus norvegicus [3]): 219; bioavailability [4]: 26%; MRT [5]: 1.3 h; MRT [8]: 5.4 h; Activity (Liver microsomes): 0%; CL (Rattus norvegicus [10]): 38.3 mL/min/kg
CCOc1ccc(-n2cc(-c3ccccc3)nc2[C@@H](C)N(Cc2ccncc2)C(=O)Cc2ccc(F)c(C(F)(F)F)c2)cc1 |  | 129 | 35 | 
CCOc1ccc(-n2cc(-c3ccccc3)nc2[C@@H](C)N(CCS(=O)(=O)CC)C(=O)Cn2nnc(-c3ccc(F)cc3)n2)cc1 |  | 47 | 5 | 
